Data published in ChEMBL document CHEMBL4038284, “Synthesis of novel quinoline-based 4,5-dihydro-1H-pyrazoles as potential anticancer, antifungal, antibacterial and antiprotozoal agents” (Eur J Med Chem, 2017).
Values after ≈ are worked out from the molar mass of the structure shown. Active and inactive are the calls of the source. The rule behind the calls is not given here.

How the values were obtained:
[1] = system: HCC 2998; experiment: Growth inhibition of human HCC2998 cells at 10 uM incubated for 48 hrs by sulforhodamine B assay; format: functional, cell-based
How it was run: (§1)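 NCI 60-cell-line screen at a single 10 µM dose. Cells in RPMI-1640 with 5% FBS and 2 mM L-glutamine, pre-incubated 24 h, then treated for 48 h at 37 °C. TCA fixation, sulforhodamine B staining, absorbance at 515 nm. Percentage growth calculated against time-zero and untreated controls.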

[2] = system: SF-539; experiment: Growth inhibition of human SF539 cells at 10 uM incubated for 48 hrs by sulforhodamine B assay; format: functional, cell-based
How it was run: (§2)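 NCI 60-line panel, single 10 μM dose. Cells were grown in RPMI-1640 with 5% FBS and 2 mM L-glutamine and pre-incubated 24 h before compound addition (DMSO stock). Exposure was 48 h at 37 °C, 5% CO2. Cells were fixed with cold TCA (10% final), stained with 0.4% SRB, bound dye dissolved in 10 mM Tris base, A515 read. Growth was taken relative to time-zero and untreated control plates.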

[3] = system: NCI/ADR-RES; experiment: Growth inhibition of human NCI/ADR-RES cells at 10 uM incubated for 48 hrs by sulforhodamine B assay; format: functional, cell-based; how it was run: as §2
[4] = system: Cryptococcus neoformans; experiment: Growth inhibition of Cryptococcus neoformans ATCC 32264 at 125 ug/ml incubated for 48 hrs under dark condition by broth microdilution method relative to control; format: functional; settings: ATCC 32264, 48 h, read-out: GI
How it was run: (§3)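 CLSI M27-A3 broth microdilution in RPMI-1640, DMSO ≤1%. Inoculum 1-5 × 10^3 CFU/mL. Incubated 48 h at 30 °C, dark. % inhibition = 100 − (OD405 test − sterility control)/(OD405 growth control − sterility control), with growth and sterility control wells. Triplicate.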

[5] = system: SK-MEL-5; experiment: Growth inhibition of human SK-MEL-5 cells at 10 uM incubated for 48 hrs by sulforhodamine B assay; format: functional, cell-based
How it was run: (§4)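 NCI-60 single-dose screen at 10 µM for 48 h. Cells were grown in RPMI-1640 with 5% FBS and 2 mM L-glutamine and preincubated 24 h before compound. Time-zero plates were TCA-fixed at compound addition. After exposure, cells were TCA-fixed, stained with SRB and read at 515 nm. Percentage growth was calculated against time-zero and untreated-control absorbances.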

[6] = system: RPMI-8226; experiment: Growth inhibition of human RPMI8226 cells at 10 uM incubated for 48 hrs by sulforhodamine B assay; format: functional, cell-based; how it was run: as §2
[7] = system: SNB-19; experiment: Growth inhibition of human SNB19 cells at 10 uM incubated for 48 hrs by sulforhodamine B assay; format: functional, cell-based; how it was run: as §4
[8] = system: PC-3; experiment: Growth inhibition of human PC3 cells at 10 uM incubated for 48 hrs by sulforhodamine B assay; format: functional, cell-based; how it was run: as §2
[9] = system: Staphylococcus aureus; experiment: Antibacterial activity against methicillin-resistant Staphylococcus aureus ATCC 43300 after 24 hrs by resazurin dye based microdilution assay; format: functional; settings: ATCC 43300, 24 h
How it was run: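 Broth microdilution in Mueller Hinton broth, inoculum 5 × 10^5 – 8 × 10^5. Compound stocks diluted in MHB with 5% DMSO and 0.1% Tween 80. Incubation 24 h at 35-37 °C. MIC is the lowest concentration with visible growth inhibition and/or by resazurin (1 mg/mL) read-out. Gentamicin as control. Run in duplicate, replicated at least three times.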

[10] = system: Cryptococcus neoformans; experiment: Growth inhibition of Cryptococcus neoformans ATCC 32264 at 15.62 ug/ml incubated for 48 hrs under dark condition by broth microdilution method relative to control; format: functional; settings: ATCC 32264, 48 h, read-out: GI; how it was run: as §3
[11] = system: Staphylococcus aureus; experiment: Antibacterial activity against vancomycin-intermediate Staphylococcus aureus after 24 hrs by resazurin dye based microdilution assay; format: functional
How it was run: (§5)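 MIC taken as the lowest concentration giving visible inhibition and/or by resazurin (1 mg/mL). Gentamicin was the control. Run in duplicate, repeated at least three times.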

[12] = system: 786-0; experiment: Growth inhibition of human 786-0 cells at 10 uM incubated for 48 hrs by sulforhodamine B assay; format: functional, cell-based; how it was run: as §1
[13] = system: Candida albicans; experiment: Growth inhibition of Candida albicans ATCC 10231 at 31.25 ug/ml incubated for 48 hrs under dark condition by broth microdilution method relative to control; format: functional; settings: ATCC 10231, 48 h, read-out: GI; how it was run: as §3
[14] = system: RXF 393; experiment: Growth inhibition of human RXF393 cells at 10 uM incubated for 48 hrs by sulforhodamine B assay; format: functional, cell-based; how it was run: as §2
[15] = system: BT-549; experiment: Growth inhibition of human BT549 cells at 10 uM incubated for 48 hrs by sulforhodamine B assay; format: functional, cell-based; how it was run: as §1
[16] = system: EKVX; experiment: Growth inhibition of human EKVX cells at 10 uM incubated for 48 hrs by sulforhodamine B assay; format: functional, cell-based; how it was run: as §1
[17] = system: Cryptococcus neoformans; experiment: Growth inhibition of Cryptococcus neoformans ATCC 32264 at 3.4 ug/ml incubated for 48 hrs under dark condition by broth microdilution method relative to control; format: functional; settings: ATCC 32264, 48 h, read-out: GI
[18] = system: Candida albicans; experiment: Growth inhibition of Candida albicans ATCC 10231 at 7.8 ug/ml incubated for 48 hrs under dark condition by broth microdilution method relative to control; format: functional; settings: ATCC 10231, 48 h, read-out: GI; how it was run: as §3
[19] = system: COLO 205; experiment: Growth inhibition of human COLO205 cells at 10 uM incubated for 48 hrs by sulforhodamine B assay; format: functional, cell-based; how it was run: as §1
[20] = system: Leishmania panamensis; experiment: Antileshmanial activity against EpiR/GFP fused Leishmania panamensis MHOM/CO/87/UA140 intracellular amastigotes infected in human […] cells after 72 hrs by flow cytometric method; format: functional, cell-based; settings: MHOM/CO/87/UA140, 72 h
How it was run: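 PMA-treated U-937 cells (3 × 10^5 cells/mL) infected with stationary-phase GFP L. panamensis promastigotes (15:1), 3 h at 34 °C, then washed. After 24 h, compounds added at 50, 12.5, 3.125 and 0.78 µg/mL for 72 h at 37 °C. EC50 by Probit; triplicate, two experiments.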

[21] = system: Candida albicans; experiment: Growth inhibition of Candida albicans ATCC 10231 at 250 ug/ml incubated for 48 hrs under dark condition by broth microdilution method relative to control; format: functional; settings: ATCC 10231, 48 h, read-out: GI; how it was run: as §3
[22] = system: Candida albicans; experiment: Growth inhibition of Candida albicans ATCC 10231 at 62.5 ug/ml incubated for 48 hrs under dark condition by broth microdilution method relative to control; format: functional; settings: ATCC 10231, 48 h, read-out: GI; how it was run: as §3
[23] = system: A498; experiment: Growth inhibition of human A498 cells at 10 uM incubated for 48 hrs by sulforhodamine B assay; format: functional, cell-based; how it was run: as §1
[24] = system: SR; experiment: Growth inhibition of human SR cells at 10 uM incubated for 48 hrs by sulforhodamine B assay; format: functional, cell-based; how it was run: as §4
[25] = system: Candida albicans; experiment: Antifungal activity against Candida albicans ATCC 10231 incubated for 48 hrs under dark condition by broth microdilution method; format: functional; settings: ATCC 10231, 48 h
How it was run: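 CLSI M27-A3 broth microdilution in RPMI-1640, DMSO ≤1%, compounds at 250-0.98 µg/mL final. Inoculum 1-5 × 10^3 CFU/mL. Incubated 48 h at 30 °C in a moist dark chamber, read at OD405. MIC80 and MIC50 taken from % inhibition dose-response curves (mean ± SEM, triplicate). Amphotericin B was the positive control.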

[26] = system: CCRF-CEM; experiment: Growth inhibition of human CCRF-CEM cells at 10 uM incubated for 48 hrs by sulforhodamine B assay; format: functional, cell-based; how it was run: as §1
[27] = system: Klebsiella pneumoniae; experiment: Antibacterial activity against carbapenemase positive Klebsiella pneumoniae BAA 1705 after 24 hrs by resazurin dye based microdilution assay; format: functional; settings: BAA 1705, 24 h; how it was run: as §5

| Compound | growth inhibition (GI) [1] | growth inhibition (GI) [2] | growth inhibition (GI) [3] | inhibition of growth at 125 µg/mL [4] | growth inhibition (GI) [5] | growth inhibition (GI) [6] | growth inhibition (GI) [7] | growth inhibition (GI) [8] | MIC [9] | inhibition of growth at 15.62 µg/mL [10] | MIC [11] | growth inhibition (GI) [12] | inhibition of growth at 31.25 µg/mL [13] | growth inhibition (GI) [14] | growth inhibition (GI) [15] | growth inhibition (GI) [16] | inhibition of growth at 3.4 µg/mL [17] | inhibition of growth at 7.8 µg/mL [18] | growth inhibition (GI) [19] | EC50 [20] | other results |
| --- | --- | --- | --- | --- | --- | --- | --- | --- | --- | --- | --- | --- | --- | --- | --- | --- | --- | --- | --- | --- | --- |
| COc1ccc(C2=NN(c3ccccc3)C(c3cccc(Nc4ccnc5cc(Cl)ccc45)c3)C2)cc1 (configuration not stated) | inactive | inactive | inactive | 16.9% | inactive | inactive | inactive | inactive | > 1000 µg/mL | 6.02% | > 1000 µg/mL | inactive | 13.4% | inactive | inactive | inactive | 2.74% | 7.57% | inactive | 6.93 µg/mL (≈ 13.7 µM) | inhibition of growth at 250 µg/mL [21]: 25.6%; inhibition of growth at 62.5 µg/mL [22]: 17.3%; growth inhibition (GI) [23]: inactive; growth inhibition (GI) [24]: inactive; MIC50 [25]: ≥ 250 µg/mL; MIC80 [25]: ≥ 250 µg/mL; growth inhibition (GI) [26]: inactive; MIC [27]: > 1000 µg/mL |
| COc1cc(C2=NN(c3ccc(Cl)cc3)C(c3cccc(Nc4ccnc5cc(Cl)ccc45)c3)C2)cc(OC)c1OC (configuration not stated) | inactive | inactive | inactive | 17.1% | inactive | inactive | inactive | inactive | > 1000 µg/mL | 12.2% | > 1000 µg/mL | inactive | 8.05% | inactive | inactive | inactive | 8.08% | 4.21% | inactive | 21.3 µg/mL (≈ 35.5 µM) | inhibition of growth at 250 µg/mL [21]: 26.5%; inhibition of growth at 62.5 µg/mL [22]: 12.2%; growth inhibition (GI) [23]: inactive; growth inhibition (GI) [24]: inactive; MIC50 [25]: ≥ 250 µg/mL; MIC80 [25]: ≥ 250 µg/mL; growth inhibition (GI) [26]: inactive; MIC [27]: > 1000 µg/mL |
| Clc1ccc(C2=NN(c3ccccc3)C(c3cccc(Nc4ccnc5cc(Cl)ccc45)c3)C2)cc1 (configuration not stated) | inactive | inactive | inactive | 14.6% | inactive | inactive | inactive | inactive | > 1000 µg/mL | 0% | > 1000 µg/mL | inactive | 4.92% | inactive | inactive | inactive | 0% | 3.8% | inactive | 11.7 µg/mL (≈ 22.9 µM) | inhibition of growth at 250 µg/mL [21]: 19.8%; inhibition of growth at 62.5 µg/mL [22]: 7.77%; growth inhibition (GI) [23]: inactive; growth inhibition (GI) [24]: inactive; MIC50 [25]: ≥ 250 µg/mL; MIC80 [25]: ≥ 250 µg/mL; growth inhibition (GI) [26]: inactive; MIC [27]: > 1000 µg/mL |
| Clc1ccc(C2=NN(c3cc(Cl)cc(Cl)c3)C(c3cccc(Nc4ccnc5cc(Cl)ccc45)c3)C2)cc1 (configuration not stated) | inactive | inactive | inactive | 4.65% | inactive | inactive | inactive | inactive | > 1000 µg/mL | 0% | > 1000 µg/mL | inactive | 13.6% | inactive | inactive | inactive | 0% | 6.01% | inactive | 12 µg/mL (≈ 20.8 µM) | inhibition of growth at 250 µg/mL [21]: 35%; inhibition of growth at 62.5 µg/mL [22]: 13.8%; growth inhibition (GI) [23]: inactive; growth inhibition (GI) [24]: inactive; MIC50 [25]: ≥ 250 µg/mL; MIC80 [25]: ≥ 250 µg/mL; growth inhibition (GI) [26]: inactive; MIC [27]: > 1000 µg/mL |
